Experiment [1] has as its target T1, saFabI (Staphylococcus aureus, UniProt Q6GI75).
T1 sequence (Q6GI75 1-256): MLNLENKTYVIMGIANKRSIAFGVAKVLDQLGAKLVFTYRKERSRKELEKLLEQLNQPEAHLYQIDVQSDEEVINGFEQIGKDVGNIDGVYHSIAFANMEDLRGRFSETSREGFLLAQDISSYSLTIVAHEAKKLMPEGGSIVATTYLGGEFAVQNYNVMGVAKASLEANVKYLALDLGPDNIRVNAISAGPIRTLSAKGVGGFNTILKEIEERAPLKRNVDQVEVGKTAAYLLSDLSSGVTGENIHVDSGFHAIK
The experiment in a line: Forward progress curve kinetics of saFabI inhibition. The following applies: for tR: residence time tR = 1/k-1, k-1 from progress curves (b); for slow-binding inhibition of saFabI: curvature of progress curves; for potency estimated from few doses: read-out: Ki. It is filed as biochemical.

The target of a further experiment is saFabI R40Q/K41N/S44L (Staphylococcus aureus, UniProt Q6GI75, K41N/R40Q/S44L). The experiment in a line: 32P-NAD+ dissociation kinetics. Type of experiment: binding. The following applies: for k-1: footnote d: 32P-NAD-based dissociation curve fitted to Eq 5; for tR: residence time tR = 1/k-1, k-1 from 32P-NAD dissociation (d).
The target in experiment [2] is T1, saFabI. The experiment in a line: Jump dilution assay. Type of experiment: biochemical. As to conditions: for recovery of enzyme activity after dilution: 1:200 dilution after overnight preincubation with NADP+; for k-1: footnote c: jump dilution curve fitted to Eq 1; for tR: residence time tR = 1/k-1, k-1 from jump dilution (c). In a few lines: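 Enzyme expressed in E. coli BL21(DE3) and purified by Ni2+ affinity and size exclusion. 10 μM enzyme was preincubated overnight at room temperature with 15 μM inhibitor and 500 μM NADP+. NADPH oxidation was read at 340 nm, 20 °C, and fitted to the Morrison–Walsh integrated equation.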

For the compound `CCCc1ccc(Oc2ccccc2)c(O)c1` [PT02], the tR on saFabI [1] is 60.9 ^b min. Further, on saFabI R40Q/K41N/S44L, the k-1 was 0.57 ± 0.09 ^d hr^-1 and the tR was 105.3 ^d min.
With `CCc1ccc(Oc2ccccc2)c(O)c1` [PT01], the tR at saFabI [1] is given as 63.8 ^b min; on saFabI R40Q/K41N/S44L, 83.3 ^d min. For the same compound, the k-1 on saFabI R40Q/K41N/S44L is listed as 0.72 ± 0.08 ^d hr^-1.
With `N#Cc1ccccc1Oc1ccc(Cl)cc1O` [PT447], the tR on saFabI [1] is on record as 136.4 ^b min. On saFabI [2], the “recovery of enzyme activity after dilution” value is “partially recovered”. At saFabI R40Q/K41N/S44L, the k-1 is 0.47 ± 0.08 ^d hr^-1 and the tR is on record as 127.7 ^d min.
On to `CCCCCCc1ccc(Oc2ccccc2C)c(O)c1` [PT70], for which the “change of affinity by the 2′-substituent” value on saFabI [1] (B-ring ortho position SAR, in words, PT70 data not shown) was “increased affinity”.
On to `O=[N+]([O-])c1ccc(Oc2ccccc2)c(O)c1` [PT104], for which, at saFabI [1] (in words), the “slow-binding inhibition of saFabI” value is on record as “clear slow-binding inhibition”. Further, at saFabI [1], the potency estimated from few doses was 1.49 ± 0.27 nM and the tR is reported as 6.6 ^b min.
With `CCCCCCc1ccc(Oc2ccccc2)c(O)c1` [PT04, 5-hexyl-2-phenoxyphenol], at saFabI R40Q/K41N/S44L, the k-1 is 0.13 ± 0.04 ^d hr^-1 and the tR was 461.5 ^d min.
In the case of `Oc1cc(Cl)ccc1Oc1ccccc1` [PT52], the tR on saFabI [1] was 35.3 ^b min; on saFabI [2], 25.8 ^c min; on saFabI R40Q/K41N/S44L it was 28.2 ^d min. For the same compound, the “recovery of enzyme activity after dilution” value on saFabI [2] was “full recovery of enzyme activity”. In addition, the k-1 on saFabI [2] was 2.33 ± 0.03 ^c hr^-1; at saFabI R40Q/K41N/S44L, 2.13 ± 0.41 ^d hr^-1.
Turning to `N#Cc1ccccc1Oc1ccc(Br)cc1O` [PT443], the tR on saFabI [1] is recorded as 210.9 ^b min.
As for `CCCCCc1ccc(Oc2ccccc2)c(O)c1` [PT03], on saFabI [1], the tR is 300.0 ^b min. At saFabI R40Q/K41N/S44L, the k-1 was 0.32 ± 0.17 ^d hr^-1 and the tR is 187.5 ^d min.
In the case of `Cc1ccc(Oc2ccccc2)c(O)c1` [PT53, 5-Methyl-2-phenoxyphenol], on saFabI [1], the potency estimated from few doses is 0.38 ± 0.03 nM and the tR is on record as 17.3 ^b min. Besides, on saFabI [2], the k-1 is 4.53 ± 0.08 ^c hr^-1 and the tR is on record as 13.2 ^c min.
As for `Oc1ccccc1Oc1ccccc1` [PT51], the “slow-binding inhibition of saFabI” value on saFabI [1] (in words) is reported as “slow-binding inhibition could not be observed”. This compound displayed a tR at saFabI [1] of at most 1 min.
